Read-outs that look alike come from different tables or passages of the source. Values belong to the compound of their own block, whether it stands above or below them.
Assays:
DNA polymerase γ (Pol-γ) = molecular target: T1, DNA polymerase γ (Pol-γ) (Homo sapiens, UniProt P54098); experiment: DNA polymerase inhibition assay, Pol-γ; assay type: biochemical; settings: 1 h, 3H-dTTP incorporation
T1 sequence (P54098 1-1239): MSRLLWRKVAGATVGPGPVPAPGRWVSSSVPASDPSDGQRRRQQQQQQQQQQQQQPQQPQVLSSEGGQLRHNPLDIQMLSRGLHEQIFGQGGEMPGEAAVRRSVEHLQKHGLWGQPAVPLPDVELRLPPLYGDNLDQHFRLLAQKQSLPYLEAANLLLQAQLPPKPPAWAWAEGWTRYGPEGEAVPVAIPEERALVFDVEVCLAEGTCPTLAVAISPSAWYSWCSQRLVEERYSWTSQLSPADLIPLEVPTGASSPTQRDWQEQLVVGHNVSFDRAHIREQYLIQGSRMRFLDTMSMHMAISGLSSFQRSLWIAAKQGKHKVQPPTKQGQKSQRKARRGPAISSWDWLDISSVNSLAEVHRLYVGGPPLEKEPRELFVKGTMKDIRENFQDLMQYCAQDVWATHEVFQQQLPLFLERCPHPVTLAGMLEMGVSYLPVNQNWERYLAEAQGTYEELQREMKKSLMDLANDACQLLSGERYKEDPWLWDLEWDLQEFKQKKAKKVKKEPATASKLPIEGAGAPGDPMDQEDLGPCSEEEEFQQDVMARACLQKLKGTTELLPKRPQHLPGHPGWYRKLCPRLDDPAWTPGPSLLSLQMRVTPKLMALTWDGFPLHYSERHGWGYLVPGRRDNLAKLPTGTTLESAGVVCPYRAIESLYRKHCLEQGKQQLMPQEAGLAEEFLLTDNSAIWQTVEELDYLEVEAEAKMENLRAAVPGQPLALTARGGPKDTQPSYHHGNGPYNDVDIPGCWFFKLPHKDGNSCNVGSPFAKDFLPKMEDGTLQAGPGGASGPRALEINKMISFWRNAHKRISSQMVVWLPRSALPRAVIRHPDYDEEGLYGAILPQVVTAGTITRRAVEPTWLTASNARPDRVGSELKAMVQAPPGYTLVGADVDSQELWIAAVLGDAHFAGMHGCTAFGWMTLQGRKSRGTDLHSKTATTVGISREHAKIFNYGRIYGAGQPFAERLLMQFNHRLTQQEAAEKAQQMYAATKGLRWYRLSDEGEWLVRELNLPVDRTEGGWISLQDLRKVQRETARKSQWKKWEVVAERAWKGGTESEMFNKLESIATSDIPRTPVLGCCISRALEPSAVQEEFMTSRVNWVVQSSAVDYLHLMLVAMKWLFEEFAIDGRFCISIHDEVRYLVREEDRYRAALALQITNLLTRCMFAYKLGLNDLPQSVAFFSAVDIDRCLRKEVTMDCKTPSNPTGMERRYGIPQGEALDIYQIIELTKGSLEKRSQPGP
How it was run: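 Reactions contained 25 μM each dATP/dCTP/dGTP, 25 nM TTP plus 1 μCi ³H-TTP, 160 nM template/primer, and serially diluted test nucleotide (0–200 μM). Incubation was 1 h at 37°C, stopped with TCA (10% final). DNA was precipitated 40 min at 4°C, washed and scintillation-counted; inhibition was taken from reduced radioactivity.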

DNA polymerase α (Pol-α) = molecular target: T2, DNA polymerase α (Pol-α) (Homo sapiens, UniProt P09884); experiment: DNA polymerase inhibition assay, Pol-α; assay type: biochemical
T2 sequence (P09884 1-1462): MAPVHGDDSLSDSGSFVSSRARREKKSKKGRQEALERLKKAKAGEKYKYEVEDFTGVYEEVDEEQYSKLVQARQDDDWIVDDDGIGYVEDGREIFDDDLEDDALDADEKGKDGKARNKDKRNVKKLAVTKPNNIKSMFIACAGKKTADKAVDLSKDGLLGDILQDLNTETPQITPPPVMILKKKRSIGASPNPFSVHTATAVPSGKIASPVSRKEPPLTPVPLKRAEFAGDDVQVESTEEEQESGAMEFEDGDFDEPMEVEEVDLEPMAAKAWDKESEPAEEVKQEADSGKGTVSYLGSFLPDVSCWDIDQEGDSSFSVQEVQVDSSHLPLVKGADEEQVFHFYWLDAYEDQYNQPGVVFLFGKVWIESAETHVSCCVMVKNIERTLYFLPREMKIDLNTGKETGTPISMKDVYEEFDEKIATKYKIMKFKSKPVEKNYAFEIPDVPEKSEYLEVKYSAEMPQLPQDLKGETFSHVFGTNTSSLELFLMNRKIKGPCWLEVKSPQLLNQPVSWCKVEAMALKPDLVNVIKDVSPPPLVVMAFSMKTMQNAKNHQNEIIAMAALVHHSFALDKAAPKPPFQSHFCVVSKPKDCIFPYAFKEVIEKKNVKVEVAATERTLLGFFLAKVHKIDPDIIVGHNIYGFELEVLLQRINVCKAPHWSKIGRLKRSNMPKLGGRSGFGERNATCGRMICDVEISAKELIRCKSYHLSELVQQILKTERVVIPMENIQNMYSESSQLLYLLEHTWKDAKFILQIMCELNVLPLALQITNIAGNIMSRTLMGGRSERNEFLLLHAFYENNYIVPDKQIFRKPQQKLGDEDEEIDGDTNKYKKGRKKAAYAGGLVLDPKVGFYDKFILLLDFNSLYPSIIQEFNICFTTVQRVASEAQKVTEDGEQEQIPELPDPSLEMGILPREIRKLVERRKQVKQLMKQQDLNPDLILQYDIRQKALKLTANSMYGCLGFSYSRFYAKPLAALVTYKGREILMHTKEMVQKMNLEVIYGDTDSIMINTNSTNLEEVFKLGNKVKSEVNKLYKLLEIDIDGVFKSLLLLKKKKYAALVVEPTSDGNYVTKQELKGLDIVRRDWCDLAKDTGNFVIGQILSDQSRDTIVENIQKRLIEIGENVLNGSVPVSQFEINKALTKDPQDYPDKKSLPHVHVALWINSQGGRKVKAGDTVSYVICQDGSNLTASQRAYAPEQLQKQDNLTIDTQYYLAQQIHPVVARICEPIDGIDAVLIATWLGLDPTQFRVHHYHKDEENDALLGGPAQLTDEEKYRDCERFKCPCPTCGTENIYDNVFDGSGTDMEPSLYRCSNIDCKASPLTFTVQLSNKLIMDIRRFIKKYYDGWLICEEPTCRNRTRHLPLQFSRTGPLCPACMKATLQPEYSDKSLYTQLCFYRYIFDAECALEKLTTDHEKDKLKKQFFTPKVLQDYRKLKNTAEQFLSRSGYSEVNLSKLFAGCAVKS

DNA polymerase β (Pol-β) = DNA polymerase β (Pol-β) (Homo sapiens, UniProt P06746); experiment: DNA polymerase inhibition assay, Pol-β; assay type: biochemical; settings: 1 h, 3H-dTTP incorporation
How it was run: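 Reactions contained 25 μM each dATP/dCTP/dGTP, 25 nM TTP plus 1 μCi ³H-TTP, 160 nM template/primer, and serially diluted test nucleotide (0–200 μM). Incubation was 1 h at 37°C. DNA was TCA-precipitated, washed and counted; inhibition was taken from reduced incorporation. ddNTPs served as positive control.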

[1] = Cytotoxicity, sulforhodamine B assay, Molt-4; assay type: cell-based, human; settings: human, Molt-4 cells (blood), day 11
How it was run: (§1)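 Cells were grown 1 week in glucose- or galactose-containing medium, then seeded in 96-well plates. iCell cardiomyocytes were seeded on gelatin-coated plates and grown 5 days. Test compounds in 1:1 ethanol:water were added at each media change on days 0, 3, 7 and 10 (four doses), at up to 250 μM. Final ethanol was 2.5% at 250 μM and 1% otherwise. Total protein was read by sulforhodamine B on day 11. CC50 was fitted from triplicates.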

[2] = Cytotoxicity, sulforhodamine B assay, iCell cardiomyocytes; assay type: cell-based; settings: human, iCell cardiomyocytes (heart)
How it was run: as §1

[3] = Cytotoxicity, sulforhodamine B assay, HepG2; assay type: cell-based, human; settings: human, HepG2 cells (liver), day 11, four doses
How it was run: as §1

[4] = Cytotoxicity, sulforhodamine B assay, SkMC; assay type: cell-based, human; settings: human, SkMC cells (muscle), CC50, SkMC, day 11
How it was run: as §1

[5] = Cytotoxicity, sulforhodamine B assay, COLO 205; assay type: cell-based, human; settings: human, COLO 205 cells (intestine), day 11
How it was run: as §1

[6] = Cytotoxicity, sulforhodamine B assay, Caki-1; assay type: cell-based, human; settings: human, Caki-1 cells (kidney), day 11
How it was run: as §1

SNB-78 (CNS) = experiment: Cytotoxicity, sulforhodamine B assay, SNB-78; assay type: cell-based, human; settings: SNB-78
How it was run: as §1

[7] = Cytotoxicity, sulforhodamine B assay, SNB-78; assay type: cell-based, human; settings: human, SNB-78 cells (CNS), day 11
How it was run: as §1

[8] = Pol-α, 1 h, 3H-dTTP incorporation

IC50 (DNA polymerase γ (Pol-γ)): > 200 µM | IC90 (DNA polymerase γ (Pol-γ)): > 200 µM | IC50 (DNA polymerase α (Pol-α); [8]): > 200 µM | IC90 (DNA polymerase α (Pol-α); [8]): > 200 µM | IC50 (DNA polymerase β (Pol-β)): > 200 µM | IC90 (DNA polymerase β (Pol-β)): > 200 µM
Compound: O=P(O)(O)OP(=O)(O)OP(=O)(O)OC[C@H]1O[C@@H](n2cnc3c(O)ncnc32)[C@H](F)[C@@H]1O [2′-F-ITP]

Compound: C[C@@]1(CO)[C@H](O)CC[C@@]2(C)[C@H]1CC[C@H]1C[C@@H]3C[C@@]12CC[C@]3(O)CO [Aphidicolin, reference compound]
IC90 (DNA polymerase α (Pol-α)): 16.5 µM

Compound: CC(C)OC(=O)[C@H](C)N[P@](=O)(OC[C@H]1O[C@@H](n2ccc(=O)[nH]c2=O)[C@](C)(F)[C@@H]1O)Oc1ccccc1 [SOF, Sofosbuvir]
CC50 at 11 days ([1]; CC50, Molt-4, Galactose media): > 250 µM | CC50 at 11 days ([1]; CC50, Molt-4, Glucose media): > 250 µM | CC50 at 11 days [2]: > 250 µM | CC50 at 11 days ([3]; CC50, HepG2, Galactose media): 97 µM | CC50 at 11 days ([3]; CC50, HepG2, Glucose media): 114 µM | CC50 at 11 days ([4]; Galactose media): > 250 µM | CC50 at 11 days ([4]; Glucose media): > 250 µM | CC50 at 11 days ([5]; CC50, COLO 205, Galactose media): 123 µM | CC50 at 11 days ([5]; CC50, COLO 205, Glucose media): 155 µM | CC50 at 11 days ([6]; CC50, Caki-1, Galactose media): > 250 µM | CC50 at 11 days ([6]; CC50, Caki-1, Glucose media): > 250 µM | decrease of CC50 in galactose compared to glucose media (SNB-78 (CNS)): 2–10 fold | CC50 at 11 days ([7]; CC50, SNB-78, Galactose media): 120 µM | CC50 at 11 days ([7]; CC50, SNB-78, Glucose media): > 250 µM

IC50 (DNA polymerase γ (Pol-γ)): 0.35 µM | IC90 (DNA polymerase γ (Pol-γ)): 8.65 µM | IC50 (DNA polymerase β (Pol-β)): 0.06 µM | IC90 (DNA polymerase β (Pol-β)): 0.65 µM
Compound: dideoxy nucleoside 5′ triphosphates [ddNTP, reference compound]

— article PMC6468299 (Nucleic Acids Research, 2019)
